Experimental data published in ChEMBL document CHEMBL1142233, “Treatment of diabetes and atherosclerosis by inhibiting fatty-acid-binding protein aP2” (2007).
Active and inactive are the calls of the source.

Experiments:
Mus musculus [1] = test: Effect on body weight in 5-week old apoE-/- C57BL/6J mouse fed on western diet and 15 mg/kg/day, po drug simultaneously in 5-11 week early intervention study; type: functional
Mus musculus [2] = test: Effect on insulin level in 5-week old apoE-/- C57BL/6J mouse fed on western diet and 15 mg/kg/day, po drug simultaneously in 5-11 week early intervention study; type: functional
How it was run: (§1)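 Male Apoe−/− mice on western diet (21% fat, 0.21% cholesterol) from 4–5 weeks of age. Oral gavage for 6 weeks from age 5 or 12 weeks; vehicle 10% 1-methyl-2-pyrrolidone, 5% cremophor EL with ethanol in water. Blood taken after 6 h fast before and after treatment. Glucose by meter; insulin by ELISA; lipids and glycerol colorimetric.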

Mus musculus [3] = test: Effect on adiponectin level in 5-week old apoE-/- C57BL/6J mouse fed on western diet and 15 mg/kg/day, po drug simultaneously in 5-11 week early intervention study; type: functional; how it was run: as §1
Mus musculus [4] = test: Decrease in Fasn expression in liver of ob/ob mouse at 40 mg/kg/day, po; type: functional, organism-based
How it was run: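 Liver from male ob/ob mice gavaged daily for 6 weeks from 8 weeks of age, n = 6 per group. mRNA measured by SYBR Green real-time PCR: 95 °C 4 min, then 50 cycles of 95 °C 15 s, 58 °C 30 s, 72 °C 30 s. Normalized to 18s rRNA.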

Mus musculus [5] = test: Increase in insulin-stimulated AKT serine 473 phosphorylation in ob/ob mouse liver at 40 mg/kg/day, po relative to control; type: functional, organism-based
How it was run: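 Male ob/ob mice got 40 mg kg⁻¹ d⁻¹ by oral gavage or vehicle. After a 6 h fast under tribromoethanol anaesthesia, portal-vein insulin (2 IU kg⁻¹) or PBS was given. Liver was removed 3 min later, lysed and western-blotted for IRβ pTyr1162/1163 and AKT pSer473 against total IRβ and AKT, then quantified.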

THP-1 [6] = test: Reduction of IL1-beta expression in human THP1 cells expressing aP2 relative to control; type: functional, cell-based
THP-1 [7] = test: Reduction of IL6 expression in human THP1 cells expressing aP2 relative to control; type: functional, cell-based
Mus musculus [8] = test: Increase in whole body glucose disposal and glucose infusion rate in ob/ob mouse at 40 mg/kg/day, po after 4 weeks by hyperinsulinemic-euglycaemic clamp studies; type: functional, organism-based
How it was run: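 Clamps were run in ob/ob mice after 4 weeks of oral gavage at 40 mg kg⁻¹ d⁻¹ (vehicle n = 7, treated n = 9), with jugular catheters placed 4 days earlier. Insulin was infused at 12.5 mU kg⁻¹ min⁻¹, 25% glucose at variable rates held basal glycaemia, and ³H-glucose ran at 0.1 μCi min⁻¹. Clamp hepatic glucose production = whole-body uptake minus glucose infusion rate.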

Mus musculus [9] = test: Increase in glucose uptake in gastrocnemius muscle in ob/ob mouse at 40 mg/kg/day, po after 4 weeks by hyperinsulinemic-euglycaemic clamp studies relative to control; type: functional, organism-based
How it was run: (§2)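 Ob/ob mice after 4 weeks of treatment, jugular catheterized 4 days earlier. Clamp with insulin at 12.5 mU kg⁻¹ min⁻¹, variable 25% glucose to hold basal glucose, and ³H-glucose at 0.1 μCi min⁻¹ with 2-¹⁴C-DG. Tissue uptake computed from the fitted plasma 2-¹⁴C-DG curve and tissue 2-¹⁴C-DG-6-phosphate content. n = 7 and 9.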

Mus musculus [10] = test: Increase in glucose uptake in epididymal fat in ob/ob mouse at 40 mg/kg/day, po after 4 weeks by hyperinsulinemic-euglycaemic clamp studies relative to control; type: functional, organism-based; how it was run: as §2
Mus musculus [11] = test: Effect on body weight in 5-week old apoE-/- C57BL/6J mouse fed on western diet and administered with 15 mg/kg/day, po drug at 12 week in 12-18 week late intervention study; type: functional
Mus musculus [12] = test: Effect on glucose level in 5-week old apoE-/- C57BL/6J mouse fed on western diet and administered with 15 mg/kg/day, po drug at 12 week in 12-18 week late intervention study; type: functional; how it was run: as §1
Mus musculus [13] = test: Effect on insulin level in 5-week old apoE-/- C57BL/6J mouse fed on western diet and administered with 15 mg/kg/day, po drug at 12 week in 12-18 week late intervention study; type: functional; how it was run: as §1
Mus musculus [14] = test: Effect on cholesterol level in 5-week old apoE-/- C57BL/6J mouse fed on western diet and administered with 15 mg/kg/day, po drug at 12 week in 12-18 week late intervention study; type: functional; how it was run: as §1
THP-1 [15] = test: Increase in ABCA1 protein level in human THP1 cells at 25 uM relative to control; type: functional, cell-based
Macrophage [16] = test: Increase in cholesterol efflux in mouse aP2+/+ macrophage cells at 25 uM relative to control; type: functional, cell-based
How it was run: (§3)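 Macrophages loaded 24 h in RPMI with 5% LPDS, 1 μCi ml⁻¹ ³H-cholesterol and 50 μg ml⁻¹ acLDL, ± 25 μM inhibitor. Equilibrated 24 h in 0.2% fatty-acid-free BSA ± inhibitor, then 4 h ± APOA1 20 μg ml⁻¹. Efflux = medium ³H as % of total, per mg protein; mouse lines normalized to untreated aP2+/+.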

Macrophage [17] = test: Increase in cholesterol efflux in mouse aP2-/-R macrophage cells (re-expression of aP2) at 25 uM relative to control; type: functional, cell-based; how it was run: as §3
THP-1 [18] = test: Reduction of Mcp1 expression in human THP1 cells expressing aP2 relative to control; type: functional, cell-based
Mus musculus [19] = test: Decrease in Mcp1 expression in ob/ob mouse adipose tissue at 40 mg/kg/day, po; type: functional, organism-based
Mus musculus [20] = test: Decrease in IL6 expression in ob/ob mouse adipose tissue at 40 mg/kg/day, po; type: functional, organism-based
Mus musculus [21] = test: Decrease in TNF expression in ob/ob mouse adipose tissue at 40 mg/kg/day, po; type: functional, organism-based
[22] = Reduction of IL1-beta expressed in mouse aP2-/-R macrophage cells (re-expression of aP2) relative to control; type: functional, cell-based
How it was run: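 Mouse aP2⁺/⁺ and aP2-reconstituted aP2⁻/⁻ macrophage lines were grown in RPMI with FBS or 5% LPDS, with inhibitor in DMSO or vehicle. Mcp-1, Il1β, Il6 and Tnf mRNA were measured by SYBR Green qRT-PCR (annealing at 58 °C, 50 cycles), normalized to 18s rRNA and then to untreated cells. Mean ± s.e.m.; at least triplicate.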

Mus musculus [23] = test: Decrease in blood glucose level in fasted ob/ob mouse at 40 mg/kg/day, po after 6 weeks; type: functional, organism-based
How it was run: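 Male ob/ob mice given oral gavage daily for 6 weeks from 8 weeks old, n = 6 per group. Blood taken after 6 h fast before and after treatment; fed glucose taken at week 2. Glucose by meter on 3 μl whole blood, insulin by ultrasensitive ELISA, cholesterol, FFA and glycerol by colorimetric microplate assays.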

Mus musculus [24] = organism: Mus musculus; test: Decrease in fatty acid uptake in wild type mouse aP2+/+ mal1+/+ preadipocytes after 24 hrs; type: functional
How it was run: (§4)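 Immortalized mouse pre-adipocytes differentiated with dexamethasone, IBMX, rosiglitazone and insulin, then insulin alone. Cells incubated 24 h in DMEM with 2% FBS plus inhibitor, then moved to DMEM with 2% BSA and given ³H-stearate at 37 °C for 30 min. Lysate counted by scintillation; values normalized to protein and expressed as % of untreated.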

Adipocyte = test: Decrease in fatty acid uptake in FABP-deficient mouse adipocytes reconstituted with exogenous aP2 after 24 hrs; type: functional, cell-based; how it was run: as §4

Measured: Activity

CCc1c(-c2ccccc2)c(-c2ccccc2)nn1-c1ccccc1-c1cccc(OCC(=O)O)c1
active: Mus musculus [4] | Mus musculus [5] | THP-1 [6] | THP-1 [7] | Mus musculus [8] | Mus musculus [9] | Mus musculus [10] | THP-1 [15] | Macrophage [16] | Macrophage [17] | THP-1 [18] | Mus musculus [19] | Mus musculus [20] | Mus musculus [21] | [22] | Mus musculus [23] | Mus musculus [24] Dose-dependent effect | Adipocyte
2277.2 mg/dL: Mus musculus [14]
37 g: Mus musculus [11]
0.5 ng/mL: Mus musculus [2]
147.2 mg/dL: Mus musculus [12]
2.19 ng/mL: Mus musculus [13]
30.3 g: Mus musculus [1]
8.59 µg/mL: Mus musculus [3]
